Peptide text beside a SMILES is read from it.
Columns and labels:
[1] = Binding affinity to mouse-human chimeric antibody 93F3
[2] = Binding affinity to fragment antigen binding portion of mouse-human chimeric 93F3 antibody assessed as relative signal by ELISA in presence of 10 uM 2-acetylcyclohexanone
Procedure, shortened: (§1)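 Antibody 93F3 coated on microtiter wells (1 µg/25 µL PBS, 37 °C 1 h), blocked with 3% BSA/PBS at 37 °C 1 h. Phage culture supernatant was added with diketone (final 10 µM, from 20 µM in 1% DMSO/PBS) or PBS alone, then incubated 37 °C 1 h. Wells washed with water; bound phage detected with anti-M13–HRP plus ABTS/H2O2, A405.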

[3] = Binding affinity to fragment antigen binding portion of mouse-human chimeric 93F3 antibody assessed as relative signal by ELISA in presence of 10 uM 6-(4-nitrophenyl)hexane-2,4-dione
Procedure, shortened: as §1

[4] = Binding affinity to fragment antigen binding portion of mouse-human chimeric 93F3 antibody assessed as relative signal by ELISA in presence of 10 uM 5-{[4-(3,5-dioxohexyl)phenyl]amino}-5-oxopentanoic acid
Procedure, shortened: as §1

[5] = Binding affinity to fragment antigen binding portion of mouse-human chimeric 93F3 antibody assessed as relative signal by ELISA
Procedure, shortened: as §1

| Compound | Kd [1] | Activity [2] | Activity [3] | Activity [4] | Activity [5] |
| --- | --- | --- | --- | --- | --- |
| CC(=O)CC(=O)CCc1ccccc1 | 1000 nM |  |  |  |  |
| CC(C)C[C@@H](NC(=O)[C@H](Cc1ccc(O)cc1)NC(=O)[C@@H](N)Cc1c[nH]c2ccccc12)C(=O)N1CCC[C@H]1C(=O)N[C@@H](CC(=O)O)C(=O)N[C@@H](CC(N)=O)C(=O)N1CCC[C@H]1C(=O)N[C@@H](CO)C(=O)N[C@H](C(=O)N[C@@H](Cc1c[nH]c2ccccc12)C(=O)N[C@@H](Cc1cnc[nH]1)C(=O)N[C@H](C(=O)O)[C@@H](C)O)[C@@H](C)O |  | 0.7 | 0.1 | 0.1 | 1 |
| C[C@H](O)[C@H](NC(=O)[C@@H]1CCCN1C(=O)[C@H](Cc1ccccc1)NC(=O)[C@H](Cc1c[nH]c2ccccc12)NC(=O)[C@H](Cc1c[nH]c2ccccc12)NC(=O)[C@@H]1CCCN1C(=O)[C@@H](N)CS)C(=O)N[C@@H](CCC(N)=O)C(=O)N[C@@H](CS)C(=O)O |  | 1 | 0.1 | 0.1 | 0.2 |
| CC(C)C[C@H](NC(=O)[C@H](Cc1cnc[nH]1)NC(=O)[C@H](Cc1c[nH]c2ccccc12)NC(=O)[C@@H]1CCCN1C(=O)[C@@H](N)CS)C(=O)N[C@@H](CC(C)C)C(=O)N1CCC[C@H]1C(=O)N[C@@H](Cc1ccccc1)C(=O)N[C@@H](CS)C(=O)O (H-CPWHLLPFC-OH) |  | 0.8 | 0.2 | 0.1 | 1 |
| CC(C)C[C@H](NC(=O)[C@H](C)NC(=O)[C@H](Cc1cnc[nH]1)NC(=O)[C@@H](NC(=O)[C@H](CC(C)C)NC(=O)[C@@H]1CCCN1C(=O)[C@H](CO)NC(=O)[C@@H](N)CS)[C@@H](C)O)C(=O)N[C@@H](CS)C(=O)O (H-CSPLTHALC-OH) |  | 0.2 | 0.2 | 1 | 0.2 |
| CC(C)C[C@H](NC(=O)[C@H](Cc1c[nH]c2ccccc12)NC(=O)[C@H](Cc1cnc[nH]1)NC(=O)[C@@H](NC(=O)[C@H](Cc1ccccc1)NC(=O)[C@@H]1CCCN1C(=O)[C@@H](NC(=O)[C@@H](N)CS)[C@@H](C)O)[C@@H](C)O)C(=O)N[C@@H](CS)C(=O)O (H-CTPFTHWLC-OH) |  | 0.1 | 0.1 | 1 | 0.1 |
| H-QVPWSYLANGLL-OH |  | 0.7 | 0.2 | 0.1 | 1 |

Source: ChEMBL document CHEMBL1150373, “Selection of phage-displayed peptides that bind to a particular ligand-bound antibody” (Bioorg Med Chem, 2008)
